Consider one compound from PMC2996727 (Biochemistry, 2009).

The target of the experiment is T1, YfcG (Escherichia coli, UniProt P77526).
T1 sequence (P77526 1-215): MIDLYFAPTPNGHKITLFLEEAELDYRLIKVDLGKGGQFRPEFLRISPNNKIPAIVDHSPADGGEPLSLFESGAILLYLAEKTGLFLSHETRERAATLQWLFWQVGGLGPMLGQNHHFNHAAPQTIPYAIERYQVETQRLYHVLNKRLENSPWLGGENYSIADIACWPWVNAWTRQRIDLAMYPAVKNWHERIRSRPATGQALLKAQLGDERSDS
Nature of the experiment: intrinsic fluorescence titration. It counts as binding. In outline: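 Purified enzyme titrated with thiol and disulfide ligands at 25 °C, monitoring the protein's intrinsic fluorescence; dissociation constants derived from the titration.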

One may read the Kd as the concentration at which binding is half-saturated. Low values mean higher affinity, high ones lower affinity. `N[C@@H](CCC(=O)N[C@@H](CS(=O)(=O)O)C(=O)NCC(=O)O)C(=O)O` [GSO3^−]: the Kd was 23 ± 5 µM.
